Values after ≈ are worked out from the molar mass of the structure shown.
What was measured:
Leishmania panamensis = test: Antimicrobial activity against Leishmania panamensis M/HOM//87/UA140 transfected with p6.5-egfp after 72 hrs by MTT assay; type: functional, organism-based; conditions: M/HOM//87/UA140, 72 h
In short: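 Axenic amastigotes of L. panamensis M/HOM//87/UA140 epirGFP strain (1 × 10^6 parasites/mL) incubated at 32 °C in Schneider's Drosophila medium pH 5.2 with 20% heat-inactivated FCS. Six concentrations, 3.1-100 µg/mL, from DMSO solutions, 72 h. MTT then added for 4 h, stopped with 2-propanol/SDS, OD 570 nm. DMSO-treated and untreated parasites as controls, amphotericin B as reference. Two independent experiments in triplicate, EC50 by Probit analysis.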

[1] = Cytotoxicity against human U937 cells; type: cell-based, U-937
[2] = Selectivity index, ratio of CC50 for human U937 cells to EC50 for Leishmania panamensis M/HOM//87/UA140; type: toxicity, cell-based, U-937; conditions: read-out: Selectivity Index

| SMILES | EC50 (Leishmania panamensis) [µg/mL] | CC50 [1] [µg/mL] | selectivity ratio [2] |
| --- | --- | --- | --- |
| COc1ccc2ccc(=O)oc2c1-c1cocc1C | 10 (≈ 39 µM) | 33 (≈ 129 µM) | 3 |
| C=C(C)[C@H]1O[C@@H]1c1c(OC[C@H]2OC2(C)C)ccc2ccc(=O)oc12 (relative stereo) | 10 (≈ 30.5 µM) | 9.7 (≈ 29.5 µM) | 1 |
| COc1ccc2ccc(=O)oc2c1C(C=O)=C(C)C [MURRALONGIN] | > 100 | 121 (≈ 470 µM) | – |
| C=C(C)[C@H]1O[C@@H]1c1c(OC)ccc2ccc(=O)oc12 [PHEBALOSIN] | – | 20.7 (≈ 80.1 µM) | 1.5 |
